Key:
[1] = biological target: Bromodomain-containing protein 4 (Homo sapiens, UniProt O60885); experiment: Inhibition of recombinant human His-tagged BRD4 bromodomain 1/2 (2 to 1362 residues) expressed in […] insect cells using biotinylated H4(1 to 21)K5/8/12/16Ac peptide as substrate preincubated for 30 mins followed by substrate addition and measured after 30 mins by Alpha screen assay
A549 = experiment: Antiproliferative activity against human A549 cells incubated for 48 hrs by MTT assay; format: functional, cell-based; conditions: A549, 48 h
In short: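 Cells kept in DMEM or RPMI 1640 with 10% FBS at 37 °C, 5% CO2. MTT added for 4 h at 37 °C, formazan dissolved in DMSO, OD read at 570 nm. Survival % taken relative to blank and control wells. Triplicate runs; IC50 from curve fit.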

SMILES | IC50 [1] | IC50 (A549)
O=c1[nH]c2ccc(NS(=O)(=O)Cc3ccccc3)cc2c2ccccc12 | 5.17 µM | –
CCCCS(=O)(=O)Nc1ccc2[nH]c(=O)c3ccccc3c2c1 | 5.54 µM | –
CCCS(=O)(=O)Nc1ccc2[nH]c(=O)c3ccccc3c2c1 | 6.71 µM | –
O=c1[nH]c2ccc(NS(=O)(=O)c3ccccc3)cc2c2ccccc12 | 1.64 µM | –
CC(C)(C)c1ccc(S(=O)(=O)Nc2ccc3[nH]c(=O)c4ccccc4c3c2)cc1 | 1.13 µM | –
O=C(Nc1ccc2[nH]c(=O)c3ccccc3c2c1)c1ccccc1 | 18.6 µM | –
O=C(Nc1ccccc1)Nc1ccc2[nH]c(=O)c3ccccc3c2c1 | 9.93 µM | –
COc1cc(Cl)ccc1S(=O)(=O)Nc1ccc2oc(=O)ccc2c1 | 0.93 µM | 4.63 µM
O=C(Nc1ccc2[nH]c(=O)c3ccccc3c2c1)Oc1ccccc1 | 6.02 µM | –
O=c1[nH]c2ccc(NS(=O)(=O)C3CCCCC3)cc2c2ccccc12 | 5.92 µM | –
O=c1[nH]c2ccc(NS(=O)(=O)c3ccccc3Cl)cc2c2ccccc12 | 1.25 µM | –
COc1ccccc1S(=O)(=O)Nc1ccc2[nH]c(=O)c3ccccc3c2c1 | 0.48 µM | –
O=c1[nH]c2ccc(NS(=O)(=O)C3CCCC3)cc2c2ccccc12 | 6.17 µM | –
O=c1[nH]c2ccc(NS(=O)(=O)c3cccs3)cc2c2ccccc12 | 6.74 µM | –

Results, then the molecule that gave them:

IC50 [1] | IC50 (A549) | SMILES
1.79 µM | – | N#Cc1cccc(S(=O)(=O)Nc2ccc3[nH]c(=O)c4ccccc4c3c2)c1
13.1 µM | – | O=c1[nH]c2ccc(NS(=O)(=O)c3ccc4c(c3)CCO4)cc2c2ccccc12
1.32 µM | – | COc1ccc(S(=O)(=O)Nc2ccc3[nH]c(=O)c4ccccc4c3c2)cc1
0.85 µM | – | O=c1[nH]c2ccc(NS(=O)(=O)c3ccc(Cl)cc3)cc2c2ccccc12
7.23 µM | – | O=c1[nH]c2ccc(NS(=O)(=O)c3ccc4ccccc4c3)cc2c2ccccc12
0.79 µM | – | O=c1[nH]c2ccc(NS(=O)(=O)c3cccc(Cl)c3)cc2c2ccccc12

— ChEMBL document CHEMBL4351018, “Novel phenanthridin-6(5H)-one derivatives as potent and selective BET bromodomain inhibitors: Rational design, synthesis and biological evaluation” (Eur J Med Chem, 2019)
